Source: ChEMBL document CHEMBL1141140, “Antifungal agents. 11. N-substituted derivatives of 1-[(aryl)(4-aryl-1H-pyrrol-3-yl)methyl]-1H-imidazole: synthesis, anti-Candida activity, and QSAR studies” (2005)
Converted amounts (≈) assume the structure as drawn.

Columns and labels:
Type in all cases: functional
Candida albicans [1] = assay: In vitro minimal inhibitory concentration against Candida albicans with percentage of resistant strains %R = 50 (MIC > 64 ug/mL) at a range of 0.5-2 ug/mL
Candida albicans [2] = assay: Ratio of the in vitro minimal inhibitory to that of bifonazole against Candida albicans (MIC(compound)/MIC(bifonazole))
Summary of the method: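 Broth microdilution per NCCLS M27-A2 against 12 Candida albicans strains (AIDS oropharyngeal, HIV vulvovaginitis isolates, ATCC 24433 and 20891, lab strains 3153 and CA2). Inoculum ~10^4 cells/mL in RPMI 1640, pH 7.0; DMSO stocks 6.4 mg/mL, twofold dilutions 0.016–64 μg/mL; read at 24 h, 28 °C, no visible growth. Mean MIC over strains converted to μmol/mL, divided by bifonazole MIC.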

Candida albicans [3] = assay: In vitro concentration causing 50% inhibition of Candida albicans with percentage of resistant strains %R = 50 (MIC > 64 ug/mL) at a range of 0.5-2 ug/mL
Candida albicans [4] = assay: In vitro concentration causing 90% inhibition of Candida albicans with percentage of resistant strains %R = 50 (MIC > 64 ug/mL) at a range of 0.5-2 ug/mL
Candida albicans [5] = assay: In vitro concentration causing 50% inhibition of Candida albicans with percentage of resistant strains %R = 25 (MIC > 64 ug/mL) at a range of 0.5-2 ug/mL
Candida albicans [6] = assay: In vitro concentration causing 90% inhibition of Candida albicans with percentage of resistant strains %R = 25 (MIC > 64 ug/mL) at a range of 0.5-2 ug/mL
Candida albicans [7] = assay: In vitro minimal inhibitory concentration against Candida albicans with percentage of resistant strains %R = 25 (MIC > 64 ug/mL) at a range of 0.5-2 ug/mL
Candida albicans [8] = assay: In vitro minimal inhibitory concentration against Candida albicans with percentage of resistant strains %R = 25 (MIC > 64 ug/mL) at a range of 0.062-0.25 ug/mL
Candida albicans [9] = assay: In vitro concentration causing 50% inhibition of Candida albicans with percentage of resistant strains %R = 25 (MIC > 64 ug/mL) at a range of 0.062-0.25 ug/mL
Candida albicans [10] = assay: In vitro concentration causing 90% inhibition of Candida albicans with percentage of resistant strains %R = 25 (MIC > 64 ug/mL) at a range of 0.062-0.25 ug/mL
Candida albicans [11] = assay: In vitro concentration causing 90% inhibition of Candida albicans with percentage of resistant strains %R = 36 (MIC > 64 ug/mL) at a range of 0.5-2 ug/mL
Candida albicans [12] = assay: In vitro minimal inhibitory concentration against Candida albicans with percentage of resistant strains %R = 36 (MIC > 64 ug/mL) at a range of 0.5-2 ug/mL
Candida albicans [13] = assay: In vitro concentration causing 50% inhibition of Candida albicans with percentage of resistant strains %R = 36 (MIC > 64 ug/mL) at a range of 0.5-2 ug/mL
Candida albicans [14] = assay: In vitro concentration causing 90% inhibition of Candida albicans with percentage of resistant strains %R = 41.66 (MIC > 64 ug/mL) at a range of 0.5-2 ug/mL
Candida albicans [15] = assay: In vitro concentration causing 50% inhibition of Candida albicans with percentage of resistant strains %R = 41.66 (MIC > 64 ug/mL) at a range of 0.5-2 ug/mL
Candida albicans [16] = assay: In vitro minimal inhibitory concentration against Candida albicans with percentage of resistant strains %R = 41.66 (MIC > 64 ug/mL) at a range of 0.5-2 ug/mL
Candida albicans [17] = assay: In vitro minimal inhibitory concentration against Candida albicans with percentage of resistant strains %R = 100 (MIC > 64 ug/mL) at a range > 64
Candida albicans [18] = assay: In vitro concentration causing 90% inhibition of Candida albicans with percentage of resistant strains %R = 100 (MIC > 64 ug/mL) at a range > 64
Candida albicans [19] = assay: In vitro concentration causing 50% inhibition of Candida albicans with percentage of resistant strains %R = 100 (MIC > 64 ug/mL) at a range > 64
Candida albicans [20] = assay: In vitro minimal inhibitory concentration against Candida albicans with percentage of resistant strains %R = 66 (MIC > 64 ug/mL) at a range of 2-8 ug/mL
Candida albicans [21] = assay: In vitro concentration causing 90% inhibition of Candida albicans with percentage of resistant strains %R = 66 (MIC > 64 ug/mL) at a range of 2-8 ug/mL
Candida albicans [22] = assay: In vitro concentration causing 50% inhibition of Candida albicans with percentage of resistant strains %R = 66 (MIC > 64 ug/mL) at a range of 2-8 ug/mL
Candida albicans [23] = assay: In vitro concentration causing 50% inhibition of Candida albicans with percentage of resistant strains %R = 33.33 (MIC > 64 ug/mL) at a range of 1-4 ug/mL
Candida albicans [24] = assay: In vitro minimal inhibitory concentration against Candida albicans with percentage of resistant strains %R = 33.33 (MIC > 64 ug/mL) at a range of 1-4 ug/mL
Candida albicans [25] = assay: In vitro concentration causing 90% inhibition of Candida albicans with percentage of resistant strains %R = 33.33 (MIC > 64 ug/mL) at a range of 1-4 ug/mL
Candida albicans [26] = assay: In vitro concentration causing 50% inhibition of Candida albicans with percentage of resistant strains %R = 10 (MIC > 64 ug/mL) at a range of 0.5-8 ug/mL
Candida albicans [27] = assay: Ratio of the in vitro minimal inhibitory concentrations to that of bifonazole against Candida albicans (MIC(compound)/MIC(bifonazole))
Candida albicans [28] = assay: In vitro concentration causing 90% inhibition of Candida albicans with percentage of resistant strains %R = 10 (MIC > 64 ug/mL) at a range of 0.5-8 ug/mL
Candida albicans [29] = assay: In vitro minimal inhibitory concentration against Candida albicans with percentage of resistant strains %R = 10 (MIC > 64 ug/mL) at a range of 0.5-8 ug/mL

Clc1ccc(C(c2c[nH]cc2-c2cccc3ccccc23)n2ccnc2)c(Cl)c1 (centres undefined)
MIC (Candida albicans [1]): 1 µg/mL (≈ 2.39 µM)
Ratio (Candida albicans [2]): 0.21
MIC50 (Candida albicans [3]): 0.5 µg/mL (≈ 1.2 µM)
MIC90 (Candida albicans [4]): 2 µg/mL (≈ 4.78 µM)

CCn1cc(-c2ccc(Cl)cc2)c(C(c2ccc(Cl)cc2Cl)n2ccnc2)c1 (centres undefined)
MIC50 (Candida albicans [5]): 2 µg/mL (≈ 4.64 µM)
Ratio (Candida albicans [2]): 0.31
MIC90 (Candida albicans [6]): 2 µg/mL (≈ 4.64 µM)
MIC (Candida albicans [7]): 1.5 µg/mL (≈ 3.48 µM)

CCC(C)n1ncn(-c2ccc(N3CCN(c4ccc(OC[C@H]5CO[C@](Cn6cncn6)(c6ccc(Cl)cc6Cl)O5)cc4)CC3)cc2)c1=O (some centres undefined) [ITRACONAZOLE]
MIC (Candida albicans [8]): 0.096 µg/mL (≈ 0.136 µM)
MIC50 (Candida albicans [9]): 0.062 µg/mL (≈ 0.0879 µM)
MIC90 (Candida albicans [10]): 0.125 µg/mL (≈ 0.177 µM)

Cn1cc(-c2ccccc2Cl)c(C(c2ccc(Cl)cc2Cl)n2ccnc2)c1 (centres undefined)
Ratio (Candida albicans [2]): 0.36
MIC90 (Candida albicans [11]): 2 µg/mL (≈ 4.8 µM)
MIC (Candida albicans [12]): 1.71 µg/mL (≈ 4.1 µM)
MIC50 (Candida albicans [13]): 2 µg/mL (≈ 4.8 µM)

CCn1cc(-c2ccc(Cl)cc2Cl)c(C(c2ccc(Cl)cc2Cl)n2ccnc2)c1 (centres undefined)
Ratio (Candida albicans [2]): 0.23
MIC90 (Candida albicans [14]): 2 µg/mL (≈ 4.3 µM)
MIC50 (Candida albicans [15]): 1 µg/mL (≈ 2.15 µM)
MIC (Candida albicans [16]): 1.21 µg/mL (≈ 2.6 µM)

CCCn1cc(-c2ccc(Cl)cc2Cl)c(C(c2ccc(Cl)cc2Cl)n2ccnc2)c1 (centres undefined)
MIC (Candida albicans [17]): > 64 µg/mL
MIC90 (Candida albicans [18]): > 64 µg/mL
MIC50 (Candida albicans [19]): > 64 µg/mL

CCn1cc(-c2cccc3ccccc23)c(C(c2ccc(Cl)cc2Cl)n2ccnc2)c1 (centres undefined)
MIC (Candida albicans [20]): 5.5 µg/mL (≈ 12.3 µM)
Ratio (Candida albicans [2]): 1.1
MIC90 (Candida albicans [21]): 8 µg/mL (≈ 17.9 µM)
MIC50 (Candida albicans [22]): 4 µg/mL (≈ 8.96 µM)

Cn1cc(-c2ccc(-n3cccc3)cc2)c(C(c2ccc(Cl)cc2Cl)n2ccnc2)c1 (centres undefined)
MIC50 (Candida albicans [23]): 4 µg/mL (≈ 8.94 µM)
MIC (Candida albicans [24]): 3.12 µg/mL (≈ 6.97 µM)
Ratio (Candida albicans [2]): 0.62
MIC90 (Candida albicans [25]): 4 µg/mL (≈ 8.94 µM)

c1ccc(-c2ccc(C(c3ccccc3)n3ccnc3)cc2)cc1 (centres undefined) [BIFONAZOLE]
MIC50 (Candida albicans [26]): 2 µg/mL (≈ 6.44 µM)
Ratio (Candida albicans [27]): 1
MIC90 (Candida albicans [28]): 8 µg/mL (≈ 25.8 µM)
MIC (Candida albicans [29]): 3.5 µg/mL (≈ 11.3 µM)
